Assay outcomes (PubChem BioAssay)
The sample as a whole holds a higher share of hits than the screen did.
T cruzi repl = blocks replication of Trypanosoma cruzi; inhibition, % (concentration not given with the values); actives 1.4% (n = 300,000); T. cruzi beta-gal in NIH3T3, luminescence, 90 h;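 active = mean inhibition across valid replicates above about 55%, limit read from the data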;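 also: signal also drops with host cell toxicity which is not excluded here; higher percent means less beta-gal luminescence so fewer parasites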
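Assay system: NIH/3T3 fibroblasts plus reporter T. cruzi. Amount: NIH/3T3 cells, 5,000 per well. Buffer or medium: DMEM, 2% fetal bovine serum. Doses: compound pinned at 50 nL/well, DMSO. Schedule: ≥90 h infection period, 3 h prior cell attachment. Signal: luminescent β-galactosidase signal after 60 min lysis. Read-out: parasite load inhibition, %.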
CHOP inhibitor = CHOP inhibition in unfolded protein response; CHO-K1 CHOP-promoter luciferase, tunicamycin-induced, 15-18 h; inhibition, % at 10 µM; actives 3.8% (n = 220,000);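 active = compounds that reduced the stress-induced luciferase reporter signal by more than about 70% of percent inhibition, limit read from the data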
UPR XBP1 act = activators of adaptive arm of unfolded protein response (XBP1). CHO-XBP1 luciferase reporter, IRE1-XBP1 UPR activation, luminescence; percent of tunicamycin response, DMSO as zero. activation, % at 20 µM. actives 0.33% (n = 330,000);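 active = versus positive control, 20 µM dose yields 30% or more activation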
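Test system: CHO-XBP1 luciferase reporter cells | Buffer or medium: Serum-containing F12 medium, 10% FBS | Schedule: 6 h compound exposure at 37 °C, 5% CO2 | Detection: Steady-Glo luciferase glow luminescence, 10 min after reagent addition | Read-out basis: Activation, % of tunicamycin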
UPR CHOP act = activators of apoptotic arm of unfolded protein response (CHOP); activation, % at 10 µM; actives 0.34% (n = 330,000); CHO-CHOP luciferase reporter, UPR activation, luminescence; percent of tunicamycin response over DMSO baseline;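 active = at 10 µM dose, activation of 40% or more, normalized to positive control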
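Test system: CHO-CHOP cells, stable luciferase reporter of PERK-eIF2a-CHOP signalling | Quantity: 500 CHO-CHOP cells per well | Buffer or medium: F12 plus 10% serum | Compound dosing: 10 µM single point, 0.5% DMSO | Schedule: 6 h compound treatment, 37 °C | Signal: Luciferase luminescence | Control set: Tunicamycin high control, DMSO low control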
L major viab = inhibitors of Leishmania major promastigote growth | Leishmania major promastigotes, resazurin fluorescence viability | inhibition, % at 10 µM | actives 9% (n = 200,000) | AID 1063; in the data active = inhibition above about 50%;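 also: promastigotes grown with compound for 44 hours at 28 °C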
Dynein cargo inh = blocks dynein driven cargo transport along microtubules | 3617.4 mouse cells, GR-EGFP nuclear translocation imaging; test concentration mostly 20 µM; stimulated with dexamethasone, 1 µM; stronger effect = lower value | z-score, hits read low | actives 0.47% (n = 220,000);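 active = plate z-score of nuclear minus cytoplasmic receptor signal below a set negative limit, without overly bright fluorescence or cell loss, cut at about -3.5 in these data, passing the limit was not always enough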;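 also: z-score of nuclear minus cytoplasmic ring GR-EGFP intensity difference per well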
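Medium: Induction medium lacking tetracycline, stripped serum | Probe or stimulus: 1.0 µM final dexamethasone stimulus | Schedule: 48 h induction, then 1 h compound, then 30 min agonist, 37 °C | Signal: Automated 10x imaging of fixed Hoechst-stained cells | Evaluation: Per-cell GR-EGFP intensity, nucleus versus surrounding cytoplasmic ring, well-averaged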
Numbers stand for hits; - = inactive; . = no result shown.

SMILES	T cruzi repl	CHOP inhibitor	UPR XBP1 act	UPR CHOP act	L major viab	Dynein cargo inh
COCCCNCCCCOc1ccc(OCc2ccccc2)cc1	-	-	-	-	99	-
COc1ccc(C(=O)NC(=S)Nc2ccc(S(=O)(=O)Nc3cc(OC)ncn3)cc2)cc1	-	.	-	-	.	.
O=C(Cc1ccc(-n2c(=O)c3ccccc3n(Cc3ccccc3Cl)c2=O)cc1)NCC1CCCO1 (stereo unspecified)	-	-	-	-	100	-
CC1(C)CC(=O)C2=C(C1)OC(N)=C(C#N)C2c1cc2c(cc1[N+](=O)[O-])OCO2 (stereo unspecified)	-	-	.	.	65.3	-
COc1cc(/C=C2\SC(=O)N(c3ccc(Cl)cc3)C2=O)cc([N+](=O)[O-])c1O	.	105.2	.	.	-	-
O=C1NC(=O)C(CC(=O)N(Cc2ccco2)C2(C(=O)NC3CCCC3)CCCCC2)N1 (stereo unspecified)	-	-	-	-	-	-
Cc1ccc(CN2CCN(Cc3cccc4c3OCO4)CC2CCO)cc1 (stereo unspecified)	90	-	-	-	58	-
Cc1nnc(Sc2cc(C(=O)NCCCN(C)Cc3ccccc3)c3ccccc3n2)s1	64	-	-	-	-	-
CC(=O)Nc1ccc(Cc2ccc3[nH]c(=O)cc(C)c3c2)cc1	-	-	-	-	.	-
COc1ccccc1NS(=O)(=O)c1cccc(C(=O)N/N=C(\C)c2ccc3c(c2)OCCO3)c1	-	-	-	-	99	-
COc1cc(CNCc2ccccn2)ccc1OCc1ccc(Cl)cc1	-	-	-	-	96.2	-
Cc1ccccc1NC(=O)Cn1nnc(-c2ccc(CN3CCC(C)CC3)cc2)n1	-	-	-	-	.	-
Cc1cccc(C)c1NC(=O)CN(C)C(=O)/C=C/c1cccs1	-	-	-	-	52.4	-
CCc1nnc(NC(=O)c2ccc(S(=O)(=O)N(C)Cc3ccccc3)cc2)o1	-	.	-	-	.	.
CCOC(=O)c1c(C)[nH]c(C(=O)CSc2nccc(C)n2)c1C	-	-	-	-	75	-
O=C(Cn1cnc2c(cnn2-c2ccc(Cl)cc2)c1=O)N1CCN(c2ccccc2)CC1	-	91	-	-	-	-
CSc1cccc(NC(=S)N(CCCN2CCCC2)Cc2cccn2Cc2ccc(Cl)cc2)c1	56	-	-	-	101	-
CNC(=S)N/N=C1\CC(c2ccccc2)Oc2ccccc21 (stereo unspecified)	-	-	-	-	-	-
CCOC(=O)c1cc(=O)n(-c2ccc(Cl)cc2C)[nH]1	-	-	-	-	55.1	-
O=C(N/N=C/c1cccc(O)c1)c1csc2ccccc12	-	-	-	-	68.9	-
CN(C)c1ccc(N=C/C=C2\N(C)c3ccccc3C2(C)C)cc1	-	-	-	-	101	-
Cc1cccnc1NC(=O)Nc1cccc(Cl)c1	-	.	-	-	.	.
Cc1ccc(N2C(=O)c3ccccc3C2=O)cc1	-	-	-	-	.	-
Cc1nn(Cc2ccc(F)cc2)c(C)c1NC(=O)c1cc(-c2ccc3c(c2)OCO3)on1	-	-	-	-	-	-
COc1cc(-c2cc(-c3ccccc3)nc(SCC(=O)Nc3nccs3)c2C#N)cc(OC)c1OC	55.2	.	-	-	-	-
SMILES	T cruzi repl	CHOP inhibitor	UPR XBP1 act	UPR CHOP act	L major viab	Dynein cargo inh
Cc1ccc(NC(=O)CSc2nnc(-c3ccccc3Br)o2)cc1C	-	-	-	-	-	-
CCOC(=O)c1sc2nc(N3CCCC3)c3c(c2c1N)CC(C)(C)OC3	-	-	-	-	-	-
Cc1cccc(C(=O)O/N=C(\N)c2cccc([N+](=O)[O-])c2)c1	-	-	-	-	-	-
CCN(CC)S(=O)(=O)c1cccc(C(=O)Nc2cc(C)on2)c1	-	.	-	-	.	.
CC(C)(C)C(=O)Nc1cc(S(=O)(=O)Nc2ccc(Cl)cc2)ccc1Cl	-	75	-	-	76	-
O=C(CCl)Nc1nc(-c2ccco2)c(-c2ccco2)s1	-	-	-	-	69	-
CSCCC(NC(=O)c1ccc([N+](=O)[O-])cc1Cl)C(=O)OCC(=O)C12CC3CC(CC(C3)C1)C2 (stereo unspecified)	-	-	-	-	99.4	-
COc1ccc(-n2c(-c3ccc(Br)cc3)nc(=S)c3c2CCCC3)cc1	-	-	-	-	-	-
O=C(COc1ccc(F)c(Cl)c1)Nc1ccc(N2CCOCC2)cc1	.	.	-	-	.	.
COc1ccc(Nc2ncnc3c2c(C)c(C)n3CCCN(C)C)cc1	-	.	-	-	.	.
Cc1ccccc1C(=O)c1cccn1CC(=O)N1CCCCC1	-	.	-	-	.	.
Cc1ccc(S(=O)(=O)NCc2ccccn2)cc1C	-	.	-	-	.	.
Cc1ccc2nc(N=C(N)N)nc(C)c2c1	-	-	-	-	-	-
O=C(Nc1ccc(S(=O)(=O)Nc2ncccn2)cc1)c1ccccc1NS(=O)(=O)c1ccc(Cl)cc1	-	-	-	-	.	-
CC1CCC/C(=N/Nc2nc3ccccc3s2)C1 (stereo unspecified)	-	-	-	-	51.6	-
C=CCN1C(=O)C(CC(=O)Nc2ccc(OCCC)cc2)N(CCCN2CCN(Cc3ccccc3)CC2)C1=S (stereo unspecified)	67	94	-	-	100	-
CS(=O)(=O)N1CCc2cc(S(=O)(=O)N3CCN(Cc4ccc5c(c4)OCO5)CC3)ccc21	-	-	-	-	89.2	-
O=C(CCCOc1ccc(Cl)cc1Cl)Nc1ccccn1	-	-	-	-	-	-
COc1ccc(CNC(=O)COC(=O)[C@H](Cc2c[nH]c3ccccc23)NC(=O)c2cccs2)cc1	-	-	-	-	-	-
CCOc1ccc(NC(=S)N(CCc2c(C)[nH]c3ccc(C)cc23)Cc2ccncc2)cc1	-	-	-	-	70	-
CN(CC(=O)Nc1ccncc1)S(=O)(=O)c1ccc(Br)cc1	-	-	-	-	-	-
COc1ccc2c(c1)C(C)=CC(C)(C)N2S(=O)(=O)c1ccc(Br)cc1	67.1	-	.	.	94.8	-
O=C(NCCNc1ccc(Cl)cc1[N+](=O)[O-])c1cccnc1	-	-	-	-	-	-
COc1ccc(NCc2ccc3c(c2)OCO3)cc1Cl	-	-	-	-	83.7	-
Cn1c(-c2ccc3c(c2)OCO3)cnc1NCc1ccccc1Cl	-	-	-	-	96	-
SMILES	T cruzi repl	CHOP inhibitor	UPR XBP1 act	UPR CHOP act	L major viab	Dynein cargo inh
Cc1c(/C=N\NC(=O)C2COc3ccc(C(C)(C)C)cc3O2)c2ccccc2n1C (stereo unspecified)	65.8	75.6	-	-	-	-
COc1ccc(CCN=C(N)Nc2nc(C)cc(C)n2)cc1	-	-	-	-	95	-
CCCn1c(C2CCCN2c2nc(-c3cccc(Br)c3)cs2)nc2ccccc21 (stereo unspecified)	-	.	-	-	.	.
CCc1cc2cc(C)c(C)cc2nc1SCC(=O)Nc1cc(C)on1	-	89	-	-	-	-
CCOC(=O)c1cc(-c2ccncc2)nc2c1c(C)nn2-c1ccccn1	-	-	-	-	100.5	-
O=C1C[C@H]2[C@H](CO)[C@@H](OC(=O)c3ccc(-c4ccccc4)cc3)C[C@H]2O1	-	-	-	-	.	-
